Results as given in ChEMBL document CHEMBL3124872, “Discovery and early development of TMC647055, a non-nucleoside inhibitor of the hepatitis C virus NS5B polymerase” (J Med Chem, 2014).
Active and inactive are the calls of the source. The rule behind the calls is not given here.

Experiments:
Hepatitis C virus [1] = assay: Antiviral activity against Hepatitis C virus genotype 1b infected in human assessed as reduction in plasma HCV RNA level administered for 10 days measured on day 11; format: functional, organism-based; conditions: Hepacivirus hominis
Summary of the method: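 HCV genotype 1a- and 1b-infected patients received oral 1000 mg b.i.d. together with an NS3/4A protease inhibitor at 150 mg q.d. for 10 days. The read-out was the median decrease in plasma HCV RNA (log10 IU/mL) at day 11.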

[2] = Cytotoxicity against human HuH7 cells; format: cell-based, Huh-7
[3] = Binding affinity to Hepatitis C virus genotype 1a NS5B by surface plasmon resonance analysis; set-up: species or system Hepatitis C virus subtype 1a
Summary of the method: (§1)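 Surface plasmon resonance binding to NS5B polymerase of the stated genotype; association and dissociation rate constants measured, from which Kd and residence half-life were derived; median Kd reported.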

[4] = Binding affinity to Hepatitis C virus genotype 4a NS5B by surface plasmon resonance analysis; set-up: species or system Hepatitis C virus subtype 4a; summary of the method: as §1
Hepatitis C virus [5] = assay: Antiviral activity against Hepatitis C virus genotype 1a infected in human HuH7 by transient replicon assay; format: functional, organism-based, Hepacivirus hominis; conditions: subtype 1a, Huh-7
Summary of the method: (§2)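 Transient replicon assay using chimeric replicons whose NS5B region is derived from patient isolates of the stated genotype.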

Homo sapiens [6] = assay: Toxicity in HCV genotype 1-infected patient assessed as gastrointestinal side-effects at 500 to 1000 mg, po bid for 5 days followed by morning dose on day 6; format: organism-based; conditions: in vivo, 120 h
Summary of the method: (§3)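 HCV genotype 1-infected patients given oral b.i.d. doses of 500 or 1000 mg for 5 days plus a morning dose on day 6, in hydroxypropyl-β-cyclodextrin vehicle; adverse events with grading, laboratory parameters, vital signs, food consumption, appetite and ECG monitored.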

Hepatitis C virus [7] = assay: Antiviral activity against Hepatitis C virus genotype 2a infected in human HuH7 by transient replicon assay; format: functional, organism-based, Hepacivirus hominis; conditions: Huh-7; summary of the method: as §2
Homo sapiens [8] = assay: Toxicity in HCV genotype 1-infected patient assessed as grade-3 adverse events at 500 to 1000 mg, po bid for 5 days followed by morning dose on day 6; format: organism-based; conditions: in vivo, 120 h; summary of the method: as §3
Hepatitis C virus [9] = assay: Antiviral activity against Hepatitis C virus genotype 1b infected in human HuH7 assessed as rebound of replicon RNA at 3.75 uM preincubated for 2 weeks followed by 3 week rebound phase by RT-PCR analysis; format: functional, organism-based; conditions: Hepacivirus hominis, Huh-7
Summary of the method: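 Clearance-and-rebound test in Huh7-Luc genotype 1b replicon cells. Cells were incubated with inhibitor (3.75 μM alone) for 14 days, then held for a 3-week rebound phase without inhibitor. Replicon RNA was followed for clearance and rebound.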

Homo sapiens [10] = assay: Toxicity in human assessed as effect on laboratory parameters at 300 to 1250 mg, po bid for 5 days followed by morning dose on day 6; format: organism-based; conditions: in vivo, 120 h
Summary of the method: (§4)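 Healthy volunteers given oral b.i.d. doses of 300, 1000 or 1250 mg for 5 days plus a morning dose on day 6, in hydroxypropyl-β-cyclodextrin vehicle; adverse events, laboratory parameters, vital signs, food consumption, appetite, ECG and plasma 4-β-hydroxycholesterol (CYP3A4 induction marker) monitored.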

Homo sapiens [11] = assay: Toxicity in HCV genotype 1-infected patient assessed as grade-4 adverse events at 500 to 1000 mg, po bid for 5 days followed by morning dose on day 6; format: organism-based; conditions: in vivo, 120 h; summary of the method: as §3
Homo sapiens [12] = assay: Toxicity in HCV genotype 1-infected patient assessed as effect on ECG profile at 500 to 1000 mg, po bid for 5 days followed by morning dose on day 6; format: organism-based; conditions: in vivo, 120 h; summary of the method: as §3
Hepatitis C virus [13] = assay: Antiviral activity against Hepatitis C virus harboring […] A156V mutant infected in human HuH7 by luciferase reporter gene assay; format: functional, organism-based; conditions: Hepacivirus hominis; Huh-7
Hepatitis C virus [14] = assay: Antiviral activity against Hepatitis C virus genotype 1b infected in human HuH7 by transient replicon assay; format: functional, organism-based, Hepacivirus hominis; conditions: Huh-7; summary of the method: as §2
Hepatitis C virus [15] = assay: Antiviral activity against Hepatitis C virus harboring […] R155K mutant infected in human HuH7 by luciferase reporter gene assay; format: functional, organism-based; conditions: Hepacivirus hominis; Huh-7
Hepatitis C virus [16] = assay: Antiviral activity against wild-type Hepatitis C virus Con 1b infected in human HuH7 by transient replicon assay; format: functional, organism-based, Hepacivirus hominis; conditions: isolate Con1, Huh-7
Hepatitis C virus [17] = assay: Antiviral activity against Hepatitis C virus genotype 1b infected in human assessed as log10 reduction in HCV RNA level at 500 mg, po bid for 5 days followed by morning dose on day 6 relative to control; format: functional, Hepacivirus hominis
Summary of the method: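 Oral b.i.d. dosing of HCV genotype 1-infected patients at 500 mg or 1000 mg for 5 days, plus a morning dose on day 6, in hydroxypropyl-β-cyclodextrin vehicle. Read-out was the median maximum decrease in plasma HCV RNA from baseline (log10), using patients with HCV RNA data available up to Day 6.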

Homo sapiens [18] = assay: Toxicity in human assessed as grade-4 adverse events at 300 to 1250 mg, po bid for 5 days followed by morning dose on day 6; format: organism-based; conditions: in vivo, 120 h
Summary of the method: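 Oral b.i.d. dosing for 5 days plus a single morning dose on day 6, in a hydroxypropyl-β-cyclodextrin vehicle. Healthy volunteers received 300, 1000 or 1250 mg; HCV genotype 1-infected patients received 500 or 1000 mg. Monitoring covered adverse events graded by severity, laboratory parameters, vital signs, food consumption, appetite and ECG.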

Homo sapiens [19] = assay: Toxicity in human assessed as effect on appetite at 300 to 1250 mg, po bid for 5 days followed by morning dose on day 6; format: organism-based; conditions: in vivo, 120 h; summary of the method: as §4
Hepatitis C virus [20] = assay: Antiviral activity against Hepatitis C virus harboring NS5B S96T mutant infected in human HuH7 by luciferase reporter gene assay; format: functional, organism-based; conditions: Hepacivirus hominis; Huh-7
[21] = Binding affinity to Hepatitis C virus genotype 1b NS5B by surface plasmon resonance analysis; set-up: species or system Hepatitis C virus subtype 1b; summary of the method: as §1
Hepatitis C virus [22] = assay: Antiviral activity against Hepatitis C virus genotype 1a infected in human HuH7-SG cells after 3 days by RT-PCR analysis; format: functional, organism-based, Hepacivirus hominis; conditions: subtype 1a, Huh-7, 72 h
Hepatitis C virus [23] = assay: Antiviral activity against Hepatitis C virus harboring […] Y93H mutant infected in human HuH7 by luciferase reporter gene assay; format: functional, organism-based; conditions: Hepacivirus hominis; Huh-7
[24] = Binding affinity to Hepatitis C virus genotype 2b NS5B by surface plasmon resonance analysis; set-up: species or system Hepatitis C virus subtype 2b; summary of the method: as §1
Homo sapiens [25] = assay: Toxicity in human assessed as effect on vital signs at 300 to 1250 mg, po bid for 5 days followed by morning dose on day 6; format: organism-based; conditions: in vivo, 120 h; summary of the method: as §4
[26] = Inhibition of His6-tagged Hepatitis C virus Con 1b NS5B delta21 RNA dependent RNA polymerase expressed in Escherichia coli Rosetta 2 (DE3) after 2 hrs by primer-dependent transcription assay in presence of 5'-biotinylated rG13 primer
[27] = Selectivity ratio of EC50 for Hepatitis C virus genotype 2b to EC50 for wild-type Hepatitis C virus Con 1b; format: functional
Summary of the method: (§5)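 Transient replicon assay using chimeric replicons carrying NS5B from genotype 2a or 2b patient isolates. EC50 was compared with that against the genotype 1b replicon.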

[28] = Binding affinity to Hepatitis C virus Con 1b wild-type NS5B by surface plasmon resonance analysis; set-up: species or system Hepatitis C virus (isolate Con1); summary of the method: as §1
Homo sapiens [29] = assay: Toxicity in HCV genotype 1-infected patient assessed as effect on food consumption at 500 to 1000 mg, po bid for 5 days followed by morning dose on day 6; format: organism-based; conditions: in vivo, 120 h; summary of the method: as §3
[30] = Selectivity ratio of EC50 for Hepatitis C virus genotype 2a to EC50 for wild-type Hepatitis C virus Con 1b; format: functional; summary of the method: as §5
[31] = Cytotoxicity against human MT4 cells; format: cell-based
[32] = Binding affinity to Hepatitis C virus genotype 6a NS5B by surface plasmon resonance analysis; set-up: species or system Hepatitis C virus subtype 6a; summary of the method: as §1

## COc1ccc2c(c1)C=C1Cn3c-2c(C2CCCCC2)c2ccc(cc23)C(=O)NS(=O)(=O)N(C)CCOCCN(C)C1=O [TMC-647055]
Hepatitis C virus [1]
  Activity: Active
[2]
  CC50: 42100 nM
[3]
  Kd: 7.3 nM
[4]
  Kd: 2 nM
Hepatitis C virus [5]
  EC50: 48 nM
Homo sapiens [6]
  Activity: Toxic
Hepatitis C virus [7]
  EC50: 12500 nM
Homo sapiens [8]
  Activity: Non-toxic
Hepatitis C virus [9]
  Activity: inactive
Homo sapiens [10]
  Activity: Non-toxic
Homo sapiens [11]
  Activity: Non-toxic
Homo sapiens [12]
  Activity: Non-toxic
Hepatitis C virus [13]
  Activity: Active
Hepatitis C virus [14]
  EC50: 27 nM
Hepatitis C virus [15]
  Activity: Active
Hepatitis C virus [16]
  EC50: 51 nM
Hepatitis C virus [17]
  FC: 3.3
Homo sapiens [18]
  Activity: Non-toxic
Homo sapiens [19]
  Activity: Non-toxic
Hepatitis C virus [20]
  Activity: Active
[21]
  Kd: 3.9 nM
Hepatitis C virus [22]
  EC50: 166 nM
Hepatitis C virus [23]
  Activity: Active
[24]
  Kd: 880 nM
Homo sapiens [25]
  Activity: Non-toxic
[26]
  IC50: 34 nM
[27]
  Ratio EC50: >200
[28]
  Kd: 4.1 nM
Homo sapiens [29]
  Activity: Non-toxic
[30]
  Ratio EC50: >200
[31]
  CC50: 28900 nM
[32]
  Kd: 30 nM
